For one experiment, the species on record is Mus musculus. The experiment is described as follows: Induction of heat shock in mouse 3T3-Y9/B12 reporter cells at 5 uM by heat shock induction assay. The format is functional.
Another experiment relates to MCF7. As to the kind of experiment: Antiproliferative activity against human MCF7 cells by MTT assay. Format: functional, cell-based. The procedure, abridged: (§1)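 Cells were exposed for 72 h to serial dilutions of test compound in RPMI 1640 supplemented with 10% fetal bovine serum. Viability was read by MTT assay, and IC50 was taken as the concentration giving 50% inhibition of proliferation/survival. A positive control was run alongside.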

The test system of the next experiment is SF-268. As to the kind of experiment: Antiproliferative activity against human SF268 cells by MTT assay. Format: functional, cell-based. The procedure, abridged:
as §1

The test system of another experiment is NCI-H460. As to the kind of experiment: Antiproliferative activity against human NCI-H460 cells by MTT assay. The format is functional, cell-based. In a few lines: as §1
(In general: Tetrazolium dyes change colour on reduction, which living cells bring about.)

Active and inactive are the calls of the source. The rule behind the calls is not given here.

The IC50 is the concentration at which inhibition is half-maximal. The low end stands for greater potency, the high end for weaker potency. Turning to `C[C@@H]1C[C@H]2O[C@@H]2C[C@H](O)/C=C/C(=O)Cc2cc(O)cc(O)c2C(=O)O1`, the outcome in the experiment listed under Mus musculus was Active. Further, the IC50 came out at 150 nM with MCF7, 550 nM in the experiment with SF-268 and 300 nM in the experiment on NCI-H460.
`C[C@@H]1C[C@H]2O[C@@H]2/C=C\C=C\C(=O)Cc2c(Cl)c(O)cc(O)c2C(=O)O1`: the outcome in the experiment listed under Mus musculus was Active.
Regarding `COc1cccc2c1C(=O)c1c(O)c3c(c(O)c1C2=O)C[C@@](O)(C(=O)CO)C[C@@H]3O[C@H]1C[C@H](N)[C@H](O)[C@H](C)O1` [DOXORUBICIN], 10 nM corresponded to half-maximal inhibition with NCI-H460 (IC50).
Consider `C[C@@H]1C[C@H]2O[C@@H]2CC/C=C/C(=O)Cc2cc(O)cc(O)c2C(=O)O1` [MONOCILLIN III], for which the result in the experiment listed under Mus musculus was Active. Also, the results for the IC50 in the experiment on MCF7, in the experiment with SF-268 and in the experiment on NCI-H460 were 400 nM, 300 nM and 500 nM, respectively.
For `C[C@@H]1C[C@H]2O[C@@H]2/C=C\C=C\C(=O)Cc2cc(O)cc(O)c2C(=O)O1` [MONOCILLIN I], the result in the experiment filed under Mus musculus was Active. The concentration for half-maximal inhibition (IC50) was determined as 600 nM with MCF7, 720 nM in the experiment with SF-268 and 350 nM in the experiment on NCI-H460.

(Values after ChEMBL document CHEMBL1141446, “Uncovering biosynthetic potential of plant-associated fungi: effect of culture conditions on metabolite production by Paraphaeosphaeria quadriseptata and Chaetomium chiversii” (J Nat Prod, 2007).)
